MrgX1 antagonist – antagonists of human MrgX1 receptor, primary screen, HEK293 cells, Fluo-4 calcium flux; Mas-related G-protein coupled receptor member X1 (Homo sapiens), Q96LB2; hit rate 1.3% among 310,000; BAM8-22 antagonism; stronger effect = lower value; B-score at 10 µM;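 active = calcium-response B-score plate-corrected more than 3 library SD below zero, starting fluorescence within 5 deviations, no agonist response on first addition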;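 note: peak minus trough fluorescence over baseline after final BAM8-22 challenge near maximal dose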
Target sequence (Q96LB2 whole entry, looked up): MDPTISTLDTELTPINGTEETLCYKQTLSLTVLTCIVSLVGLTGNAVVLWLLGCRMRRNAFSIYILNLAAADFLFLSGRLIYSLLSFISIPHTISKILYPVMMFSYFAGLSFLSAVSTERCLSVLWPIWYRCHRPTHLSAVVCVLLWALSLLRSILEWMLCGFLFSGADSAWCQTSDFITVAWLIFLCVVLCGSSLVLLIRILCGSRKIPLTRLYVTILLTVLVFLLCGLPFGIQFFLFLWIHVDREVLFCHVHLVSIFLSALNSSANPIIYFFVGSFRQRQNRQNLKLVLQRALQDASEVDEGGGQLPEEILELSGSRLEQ
MrgX1 ag – agonists of human MrgX1 receptor, primary screen, HEK293 cells, Fluo-4 calcium flux | Mas-related G-protein coupled receptor member X1 (Homo sapiens), Q96LB2 | Fluo-4 calcium fluorescence, agonist mode; stronger effect = higher value | B-score at 10 µM | hit rate 0.44% among 310,000;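 active = calcium response B-score plate-corrected fluorescence ratio at least 3 library SD, with starting fluorescence B-score inside 5 SD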
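System – MrgX1-expressing HEK293 cells · Incubation – cells plated overnight, dye loaded 0.5 h 37 °C, 0.5 h room temperature · Technique – kinetic Fluo-4 NW fluorescence of intracellular calcium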
Kir21 block – inhibitors of mouse Kir2.1 inward-rectifier potassium channel; Inward rectifier potassium channel 2 (Mus musculus), P35561; HEK293-Kir2.1, FluxOR thallium flux fluorescence; stronger effect = lower value; B-score at 10 µM; hit rate 0.85% among 310,000; AID 1672, 2009;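 active = fluorescence ratio B-score at or below minus 3 SD of library scores, with starting-brightness B-score within 2 SD, cut at about -4.2 in these data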;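 note: channel flux triggered by added potassium and thallium sulfate stimulus; B-score of peak minus minimum fluorescence over baseline after thallium stimulus; more negative B-score means stronger Kir2.1 block with less thallium influx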
RGS4 pot – RGS4 potentiators or activators, primary screen, cell-based, HEK293 M3R inducible RGS4, calcium flux | carbachol calcium flux Fluo4; stronger effect = lower value | B-score at 10 µM | hit rate 0.92% among 310,000;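 active = B-score of the integrated calcium signal more than 4 SD below the library mean, with starting fluorescence not abnormally high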;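 note: negative B-score means reduced calcium response which marks RGS4 activation or potentiation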
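Assay system: Inducible-RGS4 HEK293 cells carrying M3 receptor | Schedule: Compound preincubation 20 min at room temperature before agonist | Signal: Kinetic calcium fluorescence imaging with Fluo4-AM dye, 2 µM | Read-out basis: B score from integrated fluorescence ratio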
RGS4 block – RGS4 inhibitors, primary screen, cell-based, HEK293 M3R inducible RGS4, calcium flux; Fluo-4 calcium flux; stronger effect = higher value; triggered by carbachol at its EC20; Regulator of G-protein signaling 4 (Homo sapiens), P49798; B-score at 10 µM; hit rate 0.45% among 310,000;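 active = B-score, a plate-corrected calcium signal, over three deviations above library mean, with baseline fluorescence within five deviations of library mean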;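 note: RGS4 expression induced by doxycycline in cells with stable M3 receptor; B-score is computed from the integrated fluorescence ratio over baseline after carbachol; higher B-score means a larger calcium signal and so more RGS4 inhibition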
Target sequence (P49798 whole entry, looked up): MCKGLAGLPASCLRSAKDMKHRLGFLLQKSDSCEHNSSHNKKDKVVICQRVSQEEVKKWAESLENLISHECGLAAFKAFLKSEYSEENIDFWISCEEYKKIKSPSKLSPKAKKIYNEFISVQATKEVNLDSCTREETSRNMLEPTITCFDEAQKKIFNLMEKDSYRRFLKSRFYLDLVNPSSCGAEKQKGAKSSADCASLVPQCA
MrgX1 allo act – positive allosteric modulators of MrgX1, primary screen, HEK293 cells, Fluo-4 calcium flux; hit rate 0.63% among 310,000; FDSS; stronger effect = higher value; B-score at 10 µM; Mas-related G-protein coupled receptor member X1 (Homo sapiens), Q96LB2;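 active = plate-corrected calcium response at least 3 library SD above typical, normal starting fluorescence, not activating the receptor alone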;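 note: compound read alongside a low EC10 to EC30 dose of BAM8-22 agonist; peak minus trough fluorescence over baseline measured at the second addition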
The depositor's hits bear a star; i = inactive; . = no result given. Rows were chosen to be rich in hits. Some 4.1% of all compounds tested hit in one or more screens of this group.

SMILES	MrgX1 antagonist	MrgX1 ag	Kir21 block	RGS4 pot	RGS4 block	MrgX1 allo act
CCc1cc(/C(Cc2cscn2)=N\O)c(O)cc1O	i	i	-2.1	i	i	i
O=C1COc2ccc(S(=O)(=O)N3CCCC3)cc2N1	i	i	2.4	i	i	i
Fc1ccc([C@@H]2CCNC[C@H]2COc2ccc3c(c2)OCO3)cc1	i	i	-6.5*	-7.1*	i	i
CCN(CC)CCOC(=O)C1(c2ccccc2)CCOCC1	i	i	-0.64	-7*	i	i
CCc1cc2c(=O)c(Oc3ccccc3F)c(C)oc2c(CN(C)C)c1O	i	i	-1.6	i	i	i
O=C(O)CCCC(=O)N1CC(=O)Nc2ccccc21	i	i	0.13	i	i	i
N#CC1=C(N)SC(N)=C(C#N)C1CCC1CCCCC1	-8.8*	i	-5.2	i	i	i
CC(C)(C)N(C=C(Cl)Cl)C(=O)NC1CCCCC1	i	i	1.3	i	i	i
CC1=C(C)CS(=O)N(c2ccc(S(N)(=O)=O)cc2)C1 (stereo unspecified)	i	53*	-2.1	i	i	i
COc1ccc(CC(=O)O/N=C(\N)Cc2cccc3ccccc23)cc1	i	i	-0.27	i	i	i
CCOc1cc(CNCc2ccccc2)ccc1OCC(=O)NC1CCCCC1	i	i	-4.4*	i	i	i
CCCC(c1nnnn1Cc1ccco1)N1CCN(C(=O)c2ccco2)CC1 (stereo unspecified)	i	i	-1.1	i	i	i
O=C1CCC2S/C(=C/Nc3ccc(C(F)(F)F)cc3)C(=O)N12 (stereo unspecified)	-4.8*	i	-0.84	i	i	i
c1ccc(-c2nnc(-c3ccccn3)nc2NC2CCCCC2)cc1	i	i	-0.64	i	i	i
Cc1ccc(NNC(=O)c2cc(C(C)(C)C)nn2Cc2ccccc2)cc1	i	i	-1.8	i	i	i
O=C1C=C(NCc2ccncc2)CC(c2ccccc2)C1 (stereo unspecified)	i	i	-0.04	i	i	i
CN(C(=O)CCc1nnc(CCCCc2ccccc2)o1)C1CC(C)(C)NC(C)(C)C1	-5.8*	i	1.1	i	i	i
Cc1cc(Br)cc(Br)c1OCC(=O)NNC(=O)c1ccoc1C	i	i	-1.7	i	i	i
CC(C)(C)c1ccccc1OCCOCCNCc1ccccc1	i	i	-9.3*	i	i	i
Cc1ccc(CNC(=O)NCc2ccccc2)cc1	i	i	0.54	i	i	i
Cc1ccc(C(=O)NCCC(=O)N2CCCC2)cc1	i	i	0.54	i	i	i
CN1CCN(C2=C(Cl)C(=O)C(c3cnc(N4CCCCC4)s3)=C(Cl)C2=O)CC1	i	i	-1.8	-7.1*	i	i
CCOc1ccc(C(=O)C(C)OC(=O)C2CCN(c3ccc(C(F)(F)F)cn3)CC2)cc1 (stereo unspecified)	i	i	-0.12	i	i	i
CC(=O)N(c1nc(CCl)cs1)c1ccc(C)cc1C	i	i	-0.34	i	i	i
CC1(C)CC(=O)C2=C(C1)OC(N)=C(C#N)C2c1ccc(OC(=O)N2CCOCC2)cc1 (stereo unspecified)	i	i	-0.08	i	i	i
SMILES	MrgX1 antagonist	MrgX1 ag	Kir21 block	RGS4 pot	RGS4 block	MrgX1 allo act
O=C1COc2ccc(N3C(=O)C=CC3=O)cc2N1	i	i	-1.7	i	5*	i
Cc1cc(Nc2ccc3c(c2)OCCO3)c2cc(Cl)ccc2n1	i	i	-5.2*	i	i	i
COc1ccc(S(=O)(=O)c2c(N)n(Cc3ccco3)c3nc4ccccc4nc23)cc1	-5.5*	i	-0.88	i	i	i
COc1ccc(OC)c(Nc2c3ccccc3nc3ccccc23)c1	i	i	-4.6*	i	i	i
O=C1N/C(=C\c2ccc(O)cc2)C(=O)c2ccccc21	i	40*	-0.88	i	i	i
CCCCn1c(C)cc(C)c(S(=O)(=O)c2ccccc2C)c1=O	i	i	-1.1	i	i	i
CCc1nn(CC(=O)NCCN2CCN(C)CC2)c(=O)c2cc3c(OC)cccc3n12	i	i	0.24	i	i	i
CN1CCN(CCCN2c3ccccc3Sc3ccc(Cl)cc32)CC1	i	i	-7.5*	i	i	i
O=S(=O)(c1ccc(Br)cc1)N1CCCN(Cc2cccc(F)c2)CC1	i	i	-1.2	-8.3*	i	i
O=c1cc(N2CCCCC2)c(-c2ccccc2)nn1Cc1ccccc1Cl	i	i	0.55	-7.1*	i	i
COc1cc(/C=C(\C#N)c2nc3c(s2)CCCC3)ccc1O	i	i	-18	i	i	i
COc1cc(/C=C2\SC(=S)N(C(Cc3ccccc3)C(=O)O)C2=O)ccc1O (stereo unspecified)	i	56*	-4.5*	i	i	i
Cc1ccccc1NS(=O)(=O)c1cc2c(cc1C)NC(=O)CO2	i	i	-2.3	i	i	i
CC(=O)NC(c1cccc([N+](=O)[O-])c1)c1c(OC(C)=O)ccc2ccccc12 (stereo unspecified)	i	i	-0.03	i	i	i
On1c2c(c3c4nonc4ccc31)CCCC2	i	27*	-3	i	i	i
CCc1ccccc1NS(=O)(=O)c1cccc2nsnc12	i	i	-5.4*	i	i	i
Oc1c(Cl)cc(Cl)cc1Sc1cc(Cl)cc(Cl)c1O	i	30*	0.96	i	i	i
S=C1NC[C@H](CC2CCCCC2)N1CCCCC1CCCCC1	i	i	0.6	i	i	i

Screens from PubChem BioAssay.
